In the library only some 2% were active in any assay of this set; here they are far more common.
FLuc stim CS: FLuc activators, initial screening, artefact control for FLuc-dependent activation tests, biochemical, ATPlite luminescence. Luciferin 4-monooxygenase (Photinus pyralis), P08659. ATPlite luciferase biochemical, 10 min; 0 = ATP-free wells, 1 = DMSO control. activation factor at 10 µM. 200,000 tested, under 10 active. AID 1027, 2008;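 active = luciferase activation factor, scaled between plate controls, of at least 2 with compound at 10 µM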
Target sequence (P08659 whole entry, looked up): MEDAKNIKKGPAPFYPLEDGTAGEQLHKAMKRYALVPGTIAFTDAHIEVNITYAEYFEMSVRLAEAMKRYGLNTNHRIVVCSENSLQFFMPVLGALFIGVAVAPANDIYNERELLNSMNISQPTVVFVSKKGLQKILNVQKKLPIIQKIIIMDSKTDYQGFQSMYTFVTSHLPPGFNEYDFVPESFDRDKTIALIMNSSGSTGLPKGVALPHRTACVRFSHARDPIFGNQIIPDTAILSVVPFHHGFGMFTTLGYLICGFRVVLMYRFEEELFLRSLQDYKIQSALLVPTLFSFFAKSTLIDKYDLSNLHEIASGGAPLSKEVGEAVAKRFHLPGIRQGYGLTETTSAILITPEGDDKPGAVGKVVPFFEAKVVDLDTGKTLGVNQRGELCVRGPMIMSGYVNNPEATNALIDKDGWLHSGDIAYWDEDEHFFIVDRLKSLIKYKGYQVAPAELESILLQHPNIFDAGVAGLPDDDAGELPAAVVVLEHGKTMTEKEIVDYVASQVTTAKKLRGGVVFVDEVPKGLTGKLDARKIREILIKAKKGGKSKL
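System: cell-free luciferase reagent; medium: PBS as buffer for the ATP substrate; doses: test compounds dosed from 2 mM stocks in 100% DMSO; incubation: 10 min, room temperature; measured by: luminescence from luciferase reaction; read-out: luciferase activation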
PPC-1+TRAIL kill: compounds killing PPC-1 cancer cells with TRAIL present, primary screen, TRAIL potentiator project, ATPLite luminescence, uHTS; PPC-1 cells + TRAIL, ATPLite viability luminescence; cell killing (% activity), % at 4 µM or 5 µM; 220,000 tested, 0.41% active; AID 1443, 2008;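 active = cell killing above 50% in the first pass at 4 µM, then a duplicate retest at 5 µM averaging 50% or more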;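 also: plate controls were cells with TRAIL plus DMSO for no effect and medium-only wells lacking cells for full effect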
FLuc inh counter: firefly luciferase enzyme inhibitors, primary screen, artefact control for luciferase-based inhibitor screens, biochemical, luminescence, ATPLite. inhibition, % at 10 µM. 200,000 tested, 1.5% active. Luciferin 4-monooxygenase (Photinus pyralis), P08659. 10 min. AID 1006, 2008;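 active = inhibition above about 50% when tested at 10 µM, limit read from the data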
C8 TRAIL sens: viability loss with TRAIL in NB7+C8 cells, primary screen, TRAIL sensitizer project, cell-based, ATPlite luminescence; inhibition (viability loss, TRAIL sensitization), % at 10 µM; 360,000 tested, 1% active;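 active = compounds causing at least 50% loss of cell viability in the single-dose screen, relative to plate controls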
HSP90 inh: HSP90 inhibitors, primary screen, cell lysate, luminescence; Heat shock protein HSP 90 (rabbit reticulocyte lysate; luciferase refolding); Rabbit reticulocyte lysate, luciferase refolding luminescence, 3 h; inhibition, % at 5.6 µM; 290,000 tested, 0.91% active; AID 1789, 2009;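 active = inhibition above the screen-wide mean plus 3 SD, computed separately per campaign, cut at about 16% in these data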;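 also: 0% = DMSO wells and 100% = 60 µM geldanamycin wells; inhibitors lower the luminescence because luciferase stays unfolded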
* marks the source's active call; other numbers are inactive results; . = no result given.

SMILES | FLuc stim CS | PPC-1+TRAIL kill | FLuc inh counter | C8 TRAIL sens | HSP90 inh
Cc1ccc2nc(-c3ccc(SCC(=O)Nc4nnc(C)s4)nc3)[nH]c2c1 | 0.4 | 21 | 56* | 54* | 0
Cc1ccc(S(=O)(=O)N2CCC(C(=O)OCC(=O)NC(C)c3ccc(F)cc3)CC2)cc1C (stereo not drawn) | . | . | . | -12 | .
Cc1cc(Br)cn2c(Cc3cccc(F)c3)c(-c3ccc(C#N)cc3)nc12 | . | . | . | 1 | .
CC1(C)CC(=O)c2sc(NC(=O)C(C)(C)C)nc2C1 | 0.9 | 8 | 12 | 8 | -4
CN1OC[C@@H]2CN(S(=O)(=O)c3ccccc3)[C@H](c3ccc(N4CCCCC4)cc3)C[C@@H]21 | . | . | . | 15 | .
CCOC(=O)/C=C(\C)Sc1cc(O)c2ccccc2c1O | . | 35 | . | 72* | 16
CCOC(=O)C1(C)CCCN(C(=O)c2c(F)cccc2F)C1 (stereo not drawn) | . | . | . | -18 | .
O=C(N/N=C/c1cccnc1)c1ccccc1 | . | . | . | 17 | -1
C=CCNC(=O)COC(=O)c1c2c(nc3ccccc13)CCC2 | . | . | . | 14 | 0
Cc1ccc(/C=C/C(=O)Nc2ccc(N(C)C)cc2)o1 | 0.3 | 20 | 67* | 18 | 2
CCN(CC(=O)Nc1ccccc1C(F)(F)F)C(=O)c1ccc2c(c1)NC(=O)C(C)S2 (stereo not drawn) | . | . | . | -19 | .
COc1ccc(NC(=S)N2CCC(C(=O)c3ccc(OC)cc3)CC2)cc1 | . | . | . | 16 | -2
COc1ccc(-c2nsc(SCC(=O)Nc3cc(C)on3)n2)cc1 | 1 | 17 | 0 | 5 | 0
CCCCOc1ccc(C(=O)Nc2ccc(OCC(=O)N3CCOCC3)cc2)cc1 | . | . | . | 70* | -1
CCN(Cc1ccccc1)C(=O)C1CCN(C(=O)Nc2ccccc2)CC1 | . | . | . | 14 | 2
Nc1c(-c2ccc(Cl)cc2)cnc2c(-c3ccc(F)cc3)cnn12 | . | . | . | 37 | -3
CC(=O)c1ccc(OCc2nnn(CC(=O)O)c2-c2ccccc2)cc1 | . | . | . | 7 | .
Cc1ccc(NC(=S)c2nc3ccccc3[nH]2)c(C)c1 | 0.2 | 38 | 85* | 73* | 2
O=C(Nc1ncccc1O)c1ccc2ccccc2c1 | . | . | . | 29 | 17*
Cc1nc(N)nc(N)c1-c1ccc(Cl)c(Cl)c1 | . | . | . | 82* | .
Oc1ccccc1-c1n[nH]c(-c2ccccc2O)n1 | . | . | . | 60* | .
Cc1cc(C(=O)CN2C(=O)C(=O)N(Cc3ccccc3)C2=O)c(C)n1-c1ccccc1F | 1 | 11 | 4 | 2 | 2
COc1ccc(/C=C(\C#N)C(=O)OCC(=O)NC(C)c2ccccc2)cc1 (stereo not drawn) | 1.1 | 0 | -9 | -5 | 3
Cc1ccc2nc(SCC(=O)Nc3cc(C)on3)[nH]c2c1 | 1.1 | 29 | -6 | 0 | 1
Cc1ccsc1/C=C/c1ccc2cccc(O)c2n1 | 0.8 | 29 | 23 | 9 | 2
SMILES | FLuc stim CS | PPC-1+TRAIL kill | FLuc inh counter | C8 TRAIL sens | HSP90 inh
Cc1c(C(=O)OC2CCCC2)[nH]c2c1C(=O)CC(c1ccco1)C2 (stereo not drawn) | 1 | -16 | -5 | 20 | 1
COc1cccc(CNc2ccc(S(=O)(=O)N3CCCC3)cn2)c1 | . | . | . | 1 | .
N=c1c2c(n(Cc3ccc(Cl)c(Cl)c3)c3c1CCC3)CCCC2 | 1 | 42 | -4 | 65* | 1
O=C(Nc1ccc(N2CCCC2)c(Cl)c1)c1ccco1 | 0.2 | 24 | 77* | 55* | 9
Clc1ccccc1Nc1nc(-c2cccnc2)cs1 | 0.2 | . | 84* | 45 | 6
O=C(Nc1ccc2nc(-c3ccco3)[nH]c2c1)c1cccs1 | 0.2 | 26 | 77* | 55* | 1
CC12CCC(=O)N1C(C(=O)OCC(=O)Nc1ccc(C(F)(F)F)cc1)CS2 (stereo not drawn) | . | . | . | -9 | .
Cc1ccc(C(=O)Nc2ccc(O)cc2C(=O)O)cc1C | 0.3 | 36 | 69* | 31 | 1
CCOC(=O)c1c(NC(=O)C(=O)N/N=C/c2ccccc2OC)sc2c1CCCCC2 | 0.4 | 13 | 59* | -7 | 4
Cc1nn(Cc2noc(C(=O)NCc3ccccn3)n2)c(C)c1Br | . | . | . | 4 | -4
C/C(=N\NC(=O)c1c(Cl)cnn1C)c1ccc(NC(=O)c2ccncc2)cc1 | 1.1 | 16 | -9 | -8 | -2
Cc1ccc(Cl)cc1N1CCN(C(=O)c2noc(C)c2[N+](=O)[O-])CC1 | . | . | . | 95* | 5
CCOC(=O)c1ccc(NC(=O)c2ccc(C)c(S(=O)(=O)N3CCOCC3)c2)cc1 | 1.1 | 10 | -6 | 70* | -3
CC[N+](CC)(CC)CCCCOc1ccc2c(c1)C(=O)c1cc(OCCCC[N+](CC)(CC)CC)ccc1-2 | . | 13 | . | 16 | 3
O=C1/C(=C/c2cccnc2)CCC/C1=C\c1cccnc1 | 1 | 82* | 3 | . | -3
CC(C)c1nnc(NC(=O)c2ccc3c(c2)OCO3)s1 | 0.5 | 36 | 51* | 26 | 7
CC(=O)Nc1cccc(Nc2cc(C)nn2C)c1 | . | . | . | 10 | .
CCCCCc1ccc(OCCCC[n+]2ccccc2)c(CCCCC)c1 | 1 | 24 | -4 | 79* | 2
O=C(NCc1ccncc1)C1CCCN(S(=O)(=O)Cc2ccccc2)C1 (stereo not drawn) | 1.1 | 32 | -8 | -19 | -4
C(=N\NC1=Nc2cccc3cccc1c23)/c1cccnc1 | 0.4 | 24 | 60* | 27 | -6
Cc1c(/C(O)=C2\C(=O)C(=O)N(CCCN(C)C)C2c2ccccc2)cnn1-c1ccccc1 (stereo not drawn) | 1 | 18 | -4 | 6 | 42*
CCOc1ccc(-c2cc(C(=O)NCCCn3ccnc3)c3ccccc3n2)cc1 | 0.6 | 14 | 40 | 21 | -2
Cc1ccc(NC(=O)CCNCc2ccco2)cc1S(=O)(=O)N(C)C | 0.2 | 15 | 79* | 3 | 5
CCOC(=O)c1ccc(NC(=O)c2nc[nH]c2C(=O)NCCCCCNC(=O)OC(C)(C)C)cc1 | . | 12 | . | 52* | .
O=C(c1ccccc1)c1cc(Cl)ccc1N1C(=O)C=CC1=O | 0.4 | 23 | 58* | 2 | -4
SMILES | FLuc stim CS | PPC-1+TRAIL kill | FLuc inh counter | C8 TRAIL sens | HSP90 inh
CC1=NNC(=O)/C1=C\c1cn(-c2ccccc2)nc1-c1ccc(F)cc1 | 1.1 | 22 | -8 | 86* | 4
Fc1ccc(C2=Nc3cccc4cccc(c34)N2)cc1 | 0.9 | -7 | 6 | -2 | 0
CC[C@]12c3[nH]c4ccc(Cl)cc4c3CCN1C(=O)[C@@H](CC(=O)NCc1cccc(C(F)(F)F)c1)C[C@@H]2C(=O)N1CCN(C(=O)c2ccco2)CC1 | . | . | . | 61* | .
O=C(O)CCSc1nnc(-c2ccc3c(c2)OCO3)o1 | 0.7 | 11 | 31 | 4 | 16*
COc1ccc(CN2C[C@H]3CON(C)[C@H]3C[C@H]2c2ccc(-c3ccccc3)cc2)cc1 | . | . | . | -12 | .
CCOC(=O)c1cc([N+](=O)[O-])cc([N+](=O)[O-])c1Sc1ncnc2nc[nH]c12 | . | . | . | 67* | .
C[C@H]1CN([C@@H](C)CO)C(=O)CCCn2cc(nn2)CO[C@@H]1CN(C)C(=O)Oc1ccccc1 | . | . | . | -2 | .
Cc1cc(/C=C2/NC(=S)NC2=O)c(C)n1-c1cccnc1 | 0.3 | 6 | 71* | 16 | 1
CCc1ccc(C(=O)COC(=O)c2cccs2)cc1 | 0.1 | 11 | 87* | -1 | -2
